# Screens: PubChem BioAssay, Broad Institute
# In the library only some 2% were active in any assay of this set; here they are far more common.
# CaV13 ICDI inh: Primary screen for inhibitors of IQ motif and Ca2+-dependent inactivation inhibitor domain binding in CACNA1D, Förster resonance energy transfer in living cells, … | hit rate 0.098% among 340,000 | inhibition, % at 12.3 µM | HEK cells, CFP/YFP FRET ICDI-IQ, plate reader, 10 min; percent FRET-ratio fall versus neutral wells | AID 743397;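 active means mean replicate inhibition of at least 30% and at least 1% of replicates passing that level; inconclusive means only one of the two criteria is met; inactive means neither criterion is met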;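 further: 0% = median of the neutral control wells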
# DENV2 CPE: inhibitors of DENV2 cytopathic effect, primary screen, cell-based, plate reader, single concentration; DENV2-infected cells, cytopathic effect rescue; CPE inhibition, % at 9.99 µM; hit rate 1.7% among 350,000; in the data active means CPE inhibition above about 20%, passing the limit was not always enough; inconclusive means no clear call, values can overlap the other calls; tested in BHK-21 cells;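 further: 0% = median of neutral control wells and 100% = median of positive control wells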
# FN deposition inh: inhibitors of fibronectin matrix deposition, primary screen, AH1F cells, Alexa488-fibronectin fluorescence, plate reader; AH1F fibroblasts, overnight; inhibition, % at 12.6 µM; hit rate 0.086% among 350,000; AID 743247, 2014;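 active means mean inhibition across replicates of 30% or more, regardless of how many single replicates reach that level; inconclusive means mean under 30% yet at least half of replicates reach 30%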;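 further: positive control wells lacked labelled fibronectin entirely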
#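 Schedule: 1 h cell adhesion before compound, then overnight fibronectin incubation; test system: AH1F fibroblast monolayer depositing Alexa488-labelled fibronectin into matrix; quantity: 10000 AH1F cells per well; probe or stimulus: fluorescent fibronectin at 24 nM final; signal: fluorescence, ex 485 nm, em 525 nm; evaluation: percent inhibition as loss of matrix-bound fibronectin fluorescence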
# Xi reactivation: activators of inactive X chromosome reactivation, primary screen, imaging, XiGFP fibroblasts, GFP high-content imaging, set 2; XiGFP mouse fibroblasts, % GFP-positive cells imaging, 3 d; cells co-treated with 5-aza-dC sensitizer; scaled so ellipticine positive control = 100%; activation, % at 7.58 µM; hit rate 0.055% among 360,000;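 active means mean normalized replicate activation at least 10% and every replicate at or above 10%; inconclusive means only one of the two criteria met; inactive means mean below 10% and not all replicates reach 10%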;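 further: 0% = median of on-plate neutral control wells and 100% = ellipticine 6 µM median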
#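 System: XiGFP fibroblasts, SV40-immortalized. Medium: DMEM plus 5-aza-dC sensitizer. Doses: single point. Timing: 3 d treatment, 15 min room-temperature fixation. Control set: ellipticine 6 µM.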
# Casp6 inh: human caspase-6 inhibitors, primary screen, biochemical, VEID-R110 fluorescence, single point, set 2; purified caspase-6, Z-VEID-R110 cleavage fluorescence; P55212; hit rate 0.53% among 350,000; inhibition, % at 12.5 µM;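 active means mean inhibition across replicates at least about 35%, with every replicate also reaching that limit, limit read from the data; inconclusive means only one of the two criteria met; inactive means neither criterion met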;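 further: 0% = median of neutral control wells and 100% = no fluorescence left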
# Target sequence (P55212 24-179 limits assumed): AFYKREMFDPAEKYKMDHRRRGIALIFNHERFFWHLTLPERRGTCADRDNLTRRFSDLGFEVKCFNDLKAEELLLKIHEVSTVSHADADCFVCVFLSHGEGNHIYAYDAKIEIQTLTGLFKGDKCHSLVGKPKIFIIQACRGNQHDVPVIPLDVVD
# Target sequence (P55212 194-293 limits assumed): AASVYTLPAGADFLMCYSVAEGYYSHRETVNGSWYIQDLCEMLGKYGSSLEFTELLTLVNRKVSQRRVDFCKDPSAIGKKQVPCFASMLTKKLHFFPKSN
# * hit, by the source's call; ? = inconclusive; nt = not tested or not shown; ! = repeats disagree.
SMILES,CaV13 ICDI inh,DENV2 CPE,FN deposition inh,Xi reactivation,Casp6 inh
C[C@@H]1CN([C@H](C)CO)C(=O)c2cccc(NC(=O)c3nc4ccccc4s3)c2O[C@H]1CN(C)C(=O)Nc1cccc2ccccc12,nt,nt,18,-1,nt
C[C@H]1CN([C@@H](C)CO)C(=O)c2cccc(NC(=O)CCCCCC(=O)Nc3ccccc3N)c2O[C@@H]1CN(C)C,nt,23*,nt,0,-5
CN(C)CCCNC(=O)C[C@H]1CC[C@@H]2[C@@H](COc3ccc(NC(=O)c4cccc(F)c4)cc3C(=O)N2C)O1,nt,42*,3,0,1
O=C(C[C@@H]1C[C@H]2c3cc(NC(=O)Nc4ccccc4F)ccc3O[C@H]2[C@@H](CO)O1)NCc1ccc2c(c1)OCO2,nt,nt,nt,0,nt
COc1ccc(NC(=O)N(C)C[C@H]2Oc3c(NS(=O)(=O)c4ccc(OC)cc4)cccc3C(=O)N([C@H](C)CO)C[C@@H]2C)cc1,-5,28*!,7,0,-3
CCC(=O)N(C)C[C@@H]1Oc2ncc(-c3ccc(C)cc3)cc2C(=O)N([C@@H](C)CO)C[C@@H]1C,nt,-6,-4,1,2
CO[C@@H]1CN(C)C(=O)c2ccc(NS(=O)(=O)c3cn(C)cn3)cc2OC[C@H](C)N(Cc2cccc(F)c2)C[C@@H]1C,nt,5,2,0,0
N#C[C@H]1[C@H](c2ccc(C#Cc3cccnc3)cc2)[C@@H](CO)N1C(=O)NC1CCCC1,nt,nt,-4,0,nt
C/C=C/c1ccc2c(c1)O[C@@H](CN(C)C(=O)C1CCC1)[C@@H](C)CN([C@@H](C)CO)S2(=O)=O,nt,nt,nt,0,nt
C[C@H](CO)N1C[C@H](C)[C@H](CN(C)S(=O)(=O)c2cn(C)cn2)Oc2ccc(NC(=O)Nc3cccc4ccccc34)cc2CC1=O,nt,-6,-6,0,-2
CC(NC(=O)CCc1ccccc1)c1ccc2c(c1)OCO2 (stereo not drawn),3,29*,-9,1,0
COc1ccc(C#Cc2ccc([C@H]3[C@@H](CO)N4CCCCN(C(=O)c5ccncc5)C[C@@H]34)cc2)cc1,nt,59*,nt,0,-1
O=C(NCCC1CCCCN1S(=O)(=O)c1ccccc1)C(=O)NCc1ccccn1 (stereo not drawn),-14,92*,8,0,-1
C/C=C/c1ccc([C@@H]2[C@H](CO)N(C(=O)C3CC3)[C@H]2CN(CC)C(C)=O)cc1,nt,4,5,0,1
Cc1cccc(-c2cccc3[nH]c4c(c23)CCN2C(=O)[C@H]3[C@H](C)ON(C)[C@H]3C[C@@H]42)c1,-9,-5,-16,48*,-2
O=C1C=CC(=O)N1CCCCCCCCCCN1C(=O)C=CC1=O,-7,3,44*,1,0
C[C@H](CO)N1C[C@H](C)[C@H](CN(C)Cc2ccc(-c3ccccc3)cc2)Oc2ccc(NC(=O)Nc3ccc4c(c3)OCO4)cc2C1=O,nt,24*,nt,0,-3
O=[N+]([O-])c1ccc(Nc2ccccc2)c2nonc12,-21,-4,2,0,8
Cc1c(C(=O)NCc2cccc([N+](=O)[O-])c2)sc(=O)n1Cc1cccc(F)c1,63*,2,1,0,-1
COC(=O)[C@]12CCCCC=C1N(Cc1cccc3ccccc13)C(=O)[C@H](CC(=O)NCC13CC4CC(CC(C4)C1)C3)C2,-9,47*,-4,0,4
CCOC1=C2CN(S(=O)(=O)c3ccc(C)cc3)C(c3cccc(Cl)c3)CC2N(S(=O)(=O)c2ccc(Cl)cc2)C(c2ccccc2)C1 (stereo not drawn),-7,32*,-9,0,-2
COc1ccc(NC(=O)Nc2ccc3c(c2)C(=O)N([C@@H](C)CO)C[C@H](C)[C@H](CN(C)Cc2ccc(C(=O)O)cc2)OCCCC[C@H](C)O3)cc1,nt,80*,nt,0,-3
CCOC(=O)c1nnn(-c2ccc(OC)cc2)c1N,-4,nt,32*,nt,nt
O=C(Cc1cccnc1)N1CC2(C1)[C@H](c1ccccc1)[C@@H](CO)N2C(=O)C1CC1,nt,21*,5,0,3
CC(C)n1cc(CN2CCCC(CNS(=O)(=O)c3cccc4cccnc34)C2)cn1 (stereo not drawn),-3,22*,1,0,-4
SMILES,CaV13 ICDI inh,DENV2 CPE,FN deposition inh,Xi reactivation,Casp6 inh
COc1cccc(S(=O)(=O)N2CC[C@H]3[C@H](CO)Nc4ccc(-c5ccc(C#N)cc5)cc4[C@H]32)c1,nt,-9,19,0,nt
C/C(=N\NC(=O)c1ccccc1O)C1CC1,-3,4,0,0,42*
COc1ccc(-c2csc(NC(=O)CSCc3c(C)noc3C)n2)cc1OC,-6,4,9,0,60*
COc1ccccc1CNC(=O)C[C@H]1CC[C@H](NC(C)=O)[C@@H](CO)O1,nt,0,-11,-1,0
CCCc1cn(CC[C@@H]2CC[C@H](NS(=O)(=O)c3ccc(-c4ccccc4)cc3)[C@H](CO)O2)nn1,nt,11,nt,0,-3
COCCN(C[C@H]1[C@H](c2ccccc2)[C@@H](CO)N1C(C)=O)C(=O)c1ccncc1,nt,26*,-16,0,3
O=C(NC1CCCC1)C1CCN(S(=O)(=O)N2CCCCC2)CC1,-4,nt,-1,nt,nt
O=S(=O)(c1ccccc1)N1CC[C@@H]2[C@H](CO)Nc3ccc(C#Cc4cccc(F)c4)cc3[C@@H]21,nt,9,7,0,0
C[C@H]1CCCCO[C@H](CN(C)Cc2ccc(C(=O)O)cc2)[C@@H](C)CN([C@@H](C)CO)C(=O)c2cc(NC(=O)CCC(F)(F)F)ccc2O1,nt,11,nt,0,0
CCCNC(=O)Nc1ccc2c(c1)C(=O)N(C)[C@H]1CC[C@H](CC(=O)NCC3CCCCC3)O[C@H]1CO2,nt,-5,-7,0,0
CC(C)Cn1c(N)c(C(=O)COC(=O)c2cc(-c3ccco3)nc3ccccc23)c(=O)n(C)c1=O,-4,9,-11,0,0
N#C/C(=C\c1ccc(-c2ccc(F)cc2)o1)C(=O)Nc1nc(-c2cccs2)cs1,-21,6,-2,0,0
COc1ccc(NC(=O)Nc2ccc3c(c2)C(=O)N([C@H](C)CO)C[C@H](C)[C@@H](CN(C)C(=O)C2CCCCC2)OCCCC[C@@H](C)O3)cc1,nt,32*,nt,0,-3
CO[C@H]1CN(C)C(=O)c2ccc(NS(=O)(=O)c3ccccc3)cc2OC[C@H](C)N(C)C[C@@H]1C,nt,-7,7,0,-1
CC(=O)N(C)C[C@H]1Oc2ccc(NS(C)(=O)=O)cc2CC(=O)N(C)C[C@@H]1C,nt,nt,0,0,nt
CC(C)c1cn(CC[C@@H]2CC[C@@H](NC(=O)C3CCOCC3)[C@H](CO)O2)nn1,nt,-10,nt,1,2
CC1C=NC(S(=O)(=O)N2CC[C@@H]3[C@H]2c2cc(-c4cccc(F)c4)ccc2N(C)[C@H]3CO)=N1 (stereo partly drawn),nt,-3,-1,0,-4
